Measured values gathered from unrelated publications.
Target: Discoidin domain-containing receptor 2 (DDR2, Homo sapiens, UniProt Q16832)
Residues used in one study (Q16832 22-855): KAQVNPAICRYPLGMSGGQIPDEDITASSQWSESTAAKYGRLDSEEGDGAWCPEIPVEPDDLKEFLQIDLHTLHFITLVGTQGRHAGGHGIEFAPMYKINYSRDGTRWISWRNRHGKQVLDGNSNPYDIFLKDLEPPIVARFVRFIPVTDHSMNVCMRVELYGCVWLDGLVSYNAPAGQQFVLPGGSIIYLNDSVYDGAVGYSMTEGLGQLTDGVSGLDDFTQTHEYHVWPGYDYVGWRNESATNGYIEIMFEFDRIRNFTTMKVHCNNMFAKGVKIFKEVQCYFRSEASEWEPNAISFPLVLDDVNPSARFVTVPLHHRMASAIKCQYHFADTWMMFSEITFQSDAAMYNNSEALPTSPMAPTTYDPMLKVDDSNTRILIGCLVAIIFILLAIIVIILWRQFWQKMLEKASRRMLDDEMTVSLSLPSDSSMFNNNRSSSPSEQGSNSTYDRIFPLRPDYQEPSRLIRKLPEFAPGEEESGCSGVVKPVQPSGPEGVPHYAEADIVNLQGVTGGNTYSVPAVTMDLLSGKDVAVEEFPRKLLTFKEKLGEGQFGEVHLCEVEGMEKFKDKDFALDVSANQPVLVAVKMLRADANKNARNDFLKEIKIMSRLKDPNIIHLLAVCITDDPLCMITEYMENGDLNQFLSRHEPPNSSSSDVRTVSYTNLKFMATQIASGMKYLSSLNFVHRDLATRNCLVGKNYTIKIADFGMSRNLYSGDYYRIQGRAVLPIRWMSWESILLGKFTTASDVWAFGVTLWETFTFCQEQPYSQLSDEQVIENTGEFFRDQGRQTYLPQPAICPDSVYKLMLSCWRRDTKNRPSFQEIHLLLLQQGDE

Cn1cc(-c2cc(F)cc(N3CCn4c(cc5c4CCCC5)C3=O)c2CO)cc(Nc2ccc(N3CCN(C4COC4)CC3)cn2)c1=O gave an inhibition of -7% (enzyme activity, inhibitor; 0.1 µM).
O=c1[nH]c2ccccc2n1C1CCN(Cc2ccc(-c3[nH]c4cc5ncnc5cc4nc3-c3ccccc3)cc2)CC1 has a remaining signal of 99.2% (cell-free assay; 0.5 µM).
Cn1cc(-c2cccc(N3CCc4c(sc5c4CC(C)(C)C5)C3=O)c2CO)cc(Nc2ccncn2)c1=O has an inhibition of 1% (enzyme activity, inhibitor; 1 µM).
The remaining binding of N#CC1(c2ccccn2)CCN(Cc2cc(C(=O)O)c(=O)n3ccccc23)CC1 is reported as 100% (cell-free assay, competition with immobilised ligand; 1 µM).
For Nc1ncc(-c2nc(N3CCOCC3)nc(N3CCOCC3)n2)c(C(F)F)n1, the remaining binding was 57% (cell-free assay, competition with immobilised ligand; 10 µM).
The remaining binding of Cc1nn(C)cc1-c1nc2c(N3CCN(Cc4ccc(Cl)cc4)CC3)c(Cl)cnc2[nH]1 is reported as 96% (binding, competition with immobilised ligand; 1 µM).
CC(C)(C)c1cc(C=C(C#N)C#N)cc(Br)c1O has a remaining activity of 105% (enzyme activity, inhibitor; 0.5 µM).
C#Cc1n[nH]c2c(-c3cn([C@@H](C)c4ccccc4)c(=O)[nH]c3=O)cc(F)cc12 gave an inhibition of -1.1% (enzyme activity, inhibitor; 0.1 µM).
For COc1cc(Nc2ncc(F)c(Nc3ccc4c(n3)NC(=O)C(C)(C)O4)n2)cc(OC)c1OC, the inhibition was 86% (binding, competition with immobilised ligand; 10 µM).
With C#Cc1n[nH]c2c(-c3cn([C@@H](C)c4ccccn4)c(=O)[nH]c3=O)cc(F)cc12 the inhibition was 0.9% (enzyme activity, inhibitor; 0.1 µM).
With Cn1cncc1[C@@](O)(COc1ccc(C#N)cc1-c1ccc(OC(F)(F)F)cc1)c1ccc(C#N)cc1 the remaining binding was 95% (cell-free assay, competition with immobilised ligand; 1 µM).
With COc1ncccc1-c1cnn2ccc(N3CCN(C(=O)OC(C)C)CC3)nc12 the remaining binding was 36% (binding, competition with immobilised ligand; 1 µM).
